The results in this text go back to ChEMBL document CHEMBL4316604, “Discovery of Isaindigotone Derivatives as Novel Bloom's Syndrome Protein (BLM) Helicase Inhibitors That Disrupt the BLM/DNA Interactions and Regulate the Homologous Recombination Repair” (J Med Chem, 2019).

The target of assay [1] is T1, RecQ-like DNA helicase BLM (Homo sapiens, UniProt P54132). As to the kind of experiment: Inhibition of His-tagged BLM (unknown origin) expressed in Escherichia coli BL21 (DE3) assessed as reduction in BLM helicase unwinding activity at 50 uM using 5'-biotin labeled forked-DNA as substrate after 1 hr by PAGE analysis. Put shortly:
(§1)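 BLM642-1296 (His-tagged, E. coli BL21(DE3)) preincubated with ligand (1.0, 10, 50 μM; ≤1% DMSO) for 1 h at 4 °C. Reaction: 8 nM annealed 5′-biotin duplex forked DNA, 32 nM BLM, 2 mM ATP, 0.1% BSA, 1 h.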

Assay [2] addresses T1, RecQ-like DNA helicase BLM. The experiment in a line: Inhibition of His-tagged BLM (unknown origin) expressed in Escherichia coli BL21 (DE3) assessed as reduction in BLM helicase unwinding activity at 10 uM using 5'-biotin labeled forked-DNA as substrate after 1 hr by PAGE analysis. Put shortly:
as §1

Assay [3] deals with T1, RecQ-like DNA helicase BLM. The experiment in a line: Inhibition of His-tagged BLM (unknown origin) expressed in Escherichia coli BL21 (DE3) assessed as reduction in BLM helicase unwinding activity at 1 uM using 5'-biotin labeled forked-DNA as substrate after 1 hr by PAGE analysis. Put shortly: as §1
The target of assay [4] is T1, RecQ-like DNA helicase BLM. The experiment in a line: Inhibition of BLM in human HCT116 cells assessed as induction of HRR up-regulation after 24 hrs by GFP-based flow cytometry. Format: cell-based. The method in brief: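 HCT116 cells (2×10^5) co-transfected with DR-GFP HRR reporter and I-SceI plasmid; 24 h later treated with 0–2 μM ligand (reference 0–50 μM); BLM siRNA knockdown where stated. GFP-positive cells counted by flow cytometry and normalised to untreated; triplicate, mean ± SD.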
(In general: A flow cytometer gives signals particle by particle.)

Assay [5] addresses T1, RecQ-like DNA helicase BLM. The conditions noted are these: 50 uM.

Activity calls are given as the source filed them. The calls are words filed in the database; no cut-off is given here.

T1 sequence (P54132 whole entry): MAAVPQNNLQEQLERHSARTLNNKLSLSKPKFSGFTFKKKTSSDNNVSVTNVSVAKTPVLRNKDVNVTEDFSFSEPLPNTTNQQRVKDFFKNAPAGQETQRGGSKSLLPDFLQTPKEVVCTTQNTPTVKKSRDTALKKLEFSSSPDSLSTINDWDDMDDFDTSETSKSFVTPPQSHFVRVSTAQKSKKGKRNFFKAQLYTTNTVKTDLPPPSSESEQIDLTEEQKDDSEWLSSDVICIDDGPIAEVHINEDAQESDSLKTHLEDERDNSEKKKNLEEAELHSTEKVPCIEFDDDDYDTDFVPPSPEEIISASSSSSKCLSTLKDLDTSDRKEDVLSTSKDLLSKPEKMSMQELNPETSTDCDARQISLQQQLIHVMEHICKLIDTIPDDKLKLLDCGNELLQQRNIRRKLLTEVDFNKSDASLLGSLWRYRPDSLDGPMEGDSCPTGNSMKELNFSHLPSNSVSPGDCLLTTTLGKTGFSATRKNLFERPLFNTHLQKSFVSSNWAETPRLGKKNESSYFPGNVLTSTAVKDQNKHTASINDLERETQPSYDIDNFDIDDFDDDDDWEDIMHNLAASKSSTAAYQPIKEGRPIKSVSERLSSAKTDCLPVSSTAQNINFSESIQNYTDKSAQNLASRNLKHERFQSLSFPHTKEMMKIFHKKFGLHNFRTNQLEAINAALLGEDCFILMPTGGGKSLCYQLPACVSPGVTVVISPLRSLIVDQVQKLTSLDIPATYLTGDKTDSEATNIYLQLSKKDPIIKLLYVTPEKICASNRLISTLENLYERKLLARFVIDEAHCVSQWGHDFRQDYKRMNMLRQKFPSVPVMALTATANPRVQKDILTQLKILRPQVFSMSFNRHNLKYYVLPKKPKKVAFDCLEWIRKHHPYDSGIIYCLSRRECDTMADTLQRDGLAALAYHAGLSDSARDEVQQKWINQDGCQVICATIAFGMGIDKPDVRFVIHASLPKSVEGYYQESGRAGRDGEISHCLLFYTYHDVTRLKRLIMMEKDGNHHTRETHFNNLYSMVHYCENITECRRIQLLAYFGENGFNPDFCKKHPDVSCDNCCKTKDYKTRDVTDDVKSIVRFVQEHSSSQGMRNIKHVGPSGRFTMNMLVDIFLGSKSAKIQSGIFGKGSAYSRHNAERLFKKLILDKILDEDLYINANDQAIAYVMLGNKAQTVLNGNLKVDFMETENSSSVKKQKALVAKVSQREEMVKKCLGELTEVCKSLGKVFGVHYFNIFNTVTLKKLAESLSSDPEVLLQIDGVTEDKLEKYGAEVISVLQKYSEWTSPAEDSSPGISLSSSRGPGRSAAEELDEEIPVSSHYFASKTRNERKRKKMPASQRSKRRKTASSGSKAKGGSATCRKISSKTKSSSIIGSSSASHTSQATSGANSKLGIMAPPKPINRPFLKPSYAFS

As for `CCN(CC)CCCNc1cc2nc3n(c(=O)c2cc1F)CC/C3=C\c1ccc(CC(C)C)cc1`, the inhibition result in assay [1], in assay [2] and in assay [3] was “Active” in each case.
For the compound `O=C(Nc1ccc(F)c(C(F)(F)F)c1)Nc1nnc(-c2ccncc2)s1`, the inhibition entry in assay [1], in assay [2] and in assay [3] was “Active” throughout. For the same compound, the EC in assay [4] is 50 µM. Further, the inhibition result in assay [5] is “inactive”.
For `CCN(CC)CCCNc1cc2nc3n(c(=O)c2cc1F)CC/C3=C\c1ccc(C(C)(C)C)cc1`, the inhibition entry in assay [1], in assay [2] and in assay [3] was “Active” throughout.
Regarding `CCN(CC)CCCNc1cc2nc3n(c(=O)c2cc1F)CC/C3=C\c1ccc(C(F)(F)F)cc1`, the inhibition result in assay [1], in assay [2] and in assay [3] was “Active” in each case.
